Measured values taken from ChEMBL document CHEMBL3593225 (Bioorg Med Chem, 2015).
The source made the active and inactive calls. No cut-off for these calls is given here.

Tests used:
[1] = target: T1, 5-hydroxytryptamine receptor 1A (Homo sapiens) (UniProt P08908); assay: Agonist activity at human 5-HT1A receptor expressed in CHO cells after 90 mins by beta-arrestin-2 recruitment assay relative to 5-HT; assay type: cell-based
T1 sequence (whole entry): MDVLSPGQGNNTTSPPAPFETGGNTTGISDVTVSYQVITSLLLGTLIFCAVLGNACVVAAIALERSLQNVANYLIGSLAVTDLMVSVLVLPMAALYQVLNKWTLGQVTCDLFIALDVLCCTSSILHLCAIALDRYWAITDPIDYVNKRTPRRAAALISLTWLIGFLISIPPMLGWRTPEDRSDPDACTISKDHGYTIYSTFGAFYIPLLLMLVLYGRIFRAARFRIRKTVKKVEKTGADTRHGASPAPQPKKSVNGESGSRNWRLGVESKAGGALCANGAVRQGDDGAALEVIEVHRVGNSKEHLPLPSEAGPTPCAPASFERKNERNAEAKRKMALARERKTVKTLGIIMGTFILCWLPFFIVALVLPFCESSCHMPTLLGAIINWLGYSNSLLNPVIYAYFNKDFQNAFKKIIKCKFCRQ
In short: (§1)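 PathHunter enzyme-complementation β-arrestin-2 recruitment in CHO-K1 cells carrying HTR1A, 10^4 cells/well, plated 24–48 h at 37 °C before use. Compounds from methanol stocks, final 0.1–100 μM, applied for 90 min at 37 °C. Detection reagents then added for 60 min at room temperature, luminescence read. Pooled from 3–4 independent experiments in duplicate, with 5-HT on every plate as reference.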

[2] = target: T2, 5-hydroxytryptamine receptor 1A (Homo sapiens, UniProt P08908); assay: Agonist activity at human 5-HT1A receptor expressed in CHO cells assessed as inhibition of forskolin-stimulated cAMP accumulation after 15 mins by ELISA; assay type: functional, cell-based
T2 sequence (P08908 whole entry): T1 sequence (whole entry)
In short: (§2)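 CHO-1A cells (10^4/well) grown 24 h, then 24 h in serum-free DMEM/F-12. Compounds co-incubated with 1 μM forskolin for 15 min at 37 °C in serum-free medium with 5 μM pargyline and 2.5 mM theophylline. Lysis in 1% Triton X-100/0.1 M HCl, cAMP measured by acetylated ELISA. Sigmoidal or Gaussian bell-shaped fits.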

[3] = target: T2, 5-hydroxytryptamine receptor 1A; assay: Agonist activity at human 5-HT1A receptor expressed in CHO cells after 90 mins by beta-arrestin-2 recruitment assay; assay type: cell-based
In short: as §1, with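 “read.” for “read. Pooled from 3–4 independent experiments in duplicate, with 5-HT on every plate as reference.”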

[4] = target: T2, 5-hydroxytryptamine receptor 1A; assay: Agonist activity at human 5-HT1A receptor expressed in human HeLa cell membranes assessed as stimulation of [35S]GTPgammaS binding after 20 mins by liquid scintillation counting analysis; assay type: functional
[5] = target: T1, 5-hydroxytryptamine receptor 1A (Homo sapiens); assay: Ratio for agonist activity at human 5-HT1A receptor expressed in CHO cells by forskolin-stimulated cAMP accumulation assay to agonist activity at human 5-HT1A receptor expressed in CHO cells by beta-arrestin-2 recruitment assay; assay type: functional, cell-based
[6] = target: T1, 5-hydroxytryptamine receptor 1A (Homo sapiens); assay: Agonist activity at human 5-HT1A receptor expressed in CHO cells assessed as inhibition of forskolin-stimulated cAMP accumulation after 15 mins by ELISA relative to 5-HT; assay type: functional, cell-based
In short: as §2, with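 “ELISA. Forskolin alone set as 0%, 5-HT maximum as 100%.” for “ELISA.”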

[7] = target: T1, 5-hydroxytryptamine receptor 1A (Homo sapiens); assay: Agonist activity at human 5-HT1A receptor expressed in CHO cells assessed as ERK1/2 phosphorylation at 1 uM after 5 mins by Western blot analysis relative to control; assay type: cell-based
In short: (§3)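 CHO-1A cells (2 × 10^5/well) grown 24 h, then 24 h serum-free. Agonists given at 1 μM in medium with 5 μM pargyline and 2.5 mM theophylline for 5 min at 37 °C. Lysates in SDS buffer with protease/phosphatase inhibitors. Phospho-ERK1/2 Western blot densitometry normalized to calnexin, untreated baseline subtracted, 5-HT set as 100%. Three experiments in triplicate, one-way ANOVA with Dunnett's test against untreated.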

[8] = target: T1, 5-hydroxytryptamine receptor 1A (Homo sapiens); assay: Agonist activity at human 5-HT1A receptor expressed in CHO cells assessed as ERK1/2 phosphorylation at 1 uM after 5 mins by Western blot analysis relative to 5-HT; assay type: cell-based; in short: as §3

Row | SMILES | Emax [1] [%] | EC50 [2] [nM] | EC50 [3] [nM] | Ki [4] [nM] | Ratio [5] | Emax [6] [%] | Activity [7] | Activity [8] [%] | fold change (FC) [7]
1 | CCCN(CCC)C1CCc2cccc(O)c2C1 (racemic) | 44.5 | – | – | – | – | – | – | – | –
2 | COc1ccc2c(c1)CC(CCN1CCN(c3ccccn3)CC1)CC2 (stereo unspecified) | 35.9 | 20.9 | 3.55 | 0.16 | < 10 | 73.5 | – | – | –
3 | COc1cccc2c1CCC/C2=C\CCN1CCN(c2ccccn2)CC1 | 22.8 | 2.95 | 3390 | 0.31 | < 10 | 66.9 | – | – | –
4 | COc1cccc2c(CCCN3CCN(c4ccccn4)CC3)cccc12 | 10.7 | 1.26 | – | 0.38 | – | 53.6 | inactive | – | –
5 | COc1cccc([C@H]2CC[C@H](N3CCN(c4ccccn4)CC3)CC2)c1 | 27.9 | 0.794 | 0.324 | 0.028 | < 10 | 69.5 | – | 30.4 | –
6 | COc1cccc(CCCCN2CCN(c3ccccn3)CC2)c1 | 5.9 | – | – | 23 | – | 53.4 | – | – | –
7 | COc1cccc2c1CCCC2CCCN1CCN(c2ccccn2)CC1 (stereo unspecified) | – | 0.776 | – | 0.48 | – | – | – | – | –
8 | NCCc1c[nH]c2ccc(O)cc12 | – | – | – | – | – | – | – | – | 6.4
